{
  "source": "ChEMBL document CHEMBL4411287",
  "about": "“Discovery and optimization of a series of 3-substituted indazole derivatives as multi-target kinase inhibitors for the treatment of lung squamous cell carcinoma” (Eur J Med Chem, 2019)",
  "key": {"KG-1": {"tested_on": "KG-1", "test": "Antiproliferative activity against human KG1 cells after 72 hrs by CCK8 assay", "settings": "KG-1, 72 h"}, "[1]": {"test": "Half life in ICR(CD-1) mouse at 10 mg/kg, po administered via gavage by triple quadrupole mass spectrometric analysis", "type": "ADME, organism-based", "settings": "in vivo", "how_it_was_run": "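Oral gavage at 1 mg/mL in 1% Tween80/water to male ICR mice (18-22 g, n=3). Plasma sampled at 0.25, 0.5, 1, 2, 4, 8 and 24 h, protein precipitated with methanol:acetonitrile (1:1) containing internal standard, and quantified by UPLC-triple quadrupole MS. AUC and MRT were taken from per-animal time-concentration curves. Cmax is the maximum plasma level and Tmax the time to reach it.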"}, "[2]": {"target": "Hepatocyte growth factor receptor (Homo sapiens) (UniProt P08581)", "test": "Inhibition of c-Met (unknown origin) at 1000 nM relative to control", "how_it_was_run": "(§1)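 ELISA with purified recombinant kinase on plates precoated with poly(Glu,Tyr) 4:1 at 20 µg/mL. ATP 10 µM in HEPES pH 7.4 buffer with MgCl2, MnCl2, Na3VO4 and DTT. Run 60 min at 37 °C. Detected with anti-phosphotyrosine PY99, HRP secondary antibody and o-phenylenediamine, read at 490 nm. Inhibition % = [1 − A490/A490 control]×100. 1% DMSO as negative control.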"}, "[3]": {"target": "Receptor tyrosine-protein kinase erbB-2 (Homo sapiens) (UniProt P04626)", "test": "Inhibition of ErbB2 (unknown origin) at 1000 nM relative to control", "how_it_was_run": "(§2)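 Purified recombinant kinase domains run in ELISA on precoated poly(Glu,Tyr) 4:1 (20 µg/mL) with 10 µM ATP in 50 mM HEPES pH 7.4, 50 mM MgCl2, 0.5 mM MnCl2, 0.2 mM Na3VO4, 1 mM DTT; 1% DMSO control; 60 min at 37 °C. Phosphotyrosine read by PY99 antibody, HRP anti-mouse IgG, OPD/H2O2 at 490 nm; inhibition = [1−A490/A490control]×100%; two separate experiments.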"}, "[4]": {"target": "Receptor tyrosine-protein kinase erbB-4 (Homo sapiens) (UniProt Q15303)", "test": "Inhibition of ErbB4 (unknown origin) at 1000 nM relative to control", "how_it_was_run": "as §2"}, "[5]": {"target": "Vascular endothelial growth factor receptor 2 (Homo sapiens) (UniProt P35968)", "sequence (P35968 whole entry)": "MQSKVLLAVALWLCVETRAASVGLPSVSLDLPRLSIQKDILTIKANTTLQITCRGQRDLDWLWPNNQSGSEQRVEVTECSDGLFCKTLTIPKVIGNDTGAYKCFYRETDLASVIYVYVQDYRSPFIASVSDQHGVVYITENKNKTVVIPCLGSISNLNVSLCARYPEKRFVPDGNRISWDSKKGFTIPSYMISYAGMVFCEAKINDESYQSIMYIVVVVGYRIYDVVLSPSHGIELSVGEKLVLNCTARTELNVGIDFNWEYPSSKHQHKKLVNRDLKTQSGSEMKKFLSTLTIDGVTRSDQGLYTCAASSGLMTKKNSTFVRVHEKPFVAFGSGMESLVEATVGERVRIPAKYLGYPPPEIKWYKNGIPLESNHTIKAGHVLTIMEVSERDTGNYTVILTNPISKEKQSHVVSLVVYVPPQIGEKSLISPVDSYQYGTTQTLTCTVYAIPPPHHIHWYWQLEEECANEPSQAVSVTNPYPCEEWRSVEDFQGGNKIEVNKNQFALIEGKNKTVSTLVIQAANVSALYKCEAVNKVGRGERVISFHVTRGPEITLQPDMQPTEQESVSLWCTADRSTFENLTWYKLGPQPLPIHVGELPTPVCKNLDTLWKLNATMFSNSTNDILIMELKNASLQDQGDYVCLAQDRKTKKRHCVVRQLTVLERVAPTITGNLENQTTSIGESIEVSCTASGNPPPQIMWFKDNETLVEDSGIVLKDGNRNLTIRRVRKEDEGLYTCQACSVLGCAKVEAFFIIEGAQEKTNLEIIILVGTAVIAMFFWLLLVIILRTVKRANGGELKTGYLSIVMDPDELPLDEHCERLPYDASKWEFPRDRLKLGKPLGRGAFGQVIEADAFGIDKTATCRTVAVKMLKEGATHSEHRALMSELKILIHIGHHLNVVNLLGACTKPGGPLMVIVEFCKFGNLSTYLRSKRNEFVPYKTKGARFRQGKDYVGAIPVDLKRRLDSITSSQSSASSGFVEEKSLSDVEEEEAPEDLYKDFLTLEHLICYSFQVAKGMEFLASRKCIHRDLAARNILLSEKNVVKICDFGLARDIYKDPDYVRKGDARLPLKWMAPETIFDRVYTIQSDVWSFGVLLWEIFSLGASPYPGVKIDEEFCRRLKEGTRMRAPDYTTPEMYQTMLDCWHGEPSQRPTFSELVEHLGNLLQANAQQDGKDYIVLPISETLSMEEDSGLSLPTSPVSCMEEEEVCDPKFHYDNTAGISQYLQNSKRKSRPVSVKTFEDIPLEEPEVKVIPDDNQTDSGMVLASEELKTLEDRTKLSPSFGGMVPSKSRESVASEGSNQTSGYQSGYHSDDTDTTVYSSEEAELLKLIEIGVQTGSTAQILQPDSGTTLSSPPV", "test": "Inhibition of VEGFR2 (unknown origin) at 1000 nM relative to control", "how_it_was_run": "as §1"}, "[6]": {"target": "Proto-oncogene tyrosine-protein kinase Src (Homo sapiens) (UniProt P12931)", "sequence (P12931 2-536 limits assumed)": "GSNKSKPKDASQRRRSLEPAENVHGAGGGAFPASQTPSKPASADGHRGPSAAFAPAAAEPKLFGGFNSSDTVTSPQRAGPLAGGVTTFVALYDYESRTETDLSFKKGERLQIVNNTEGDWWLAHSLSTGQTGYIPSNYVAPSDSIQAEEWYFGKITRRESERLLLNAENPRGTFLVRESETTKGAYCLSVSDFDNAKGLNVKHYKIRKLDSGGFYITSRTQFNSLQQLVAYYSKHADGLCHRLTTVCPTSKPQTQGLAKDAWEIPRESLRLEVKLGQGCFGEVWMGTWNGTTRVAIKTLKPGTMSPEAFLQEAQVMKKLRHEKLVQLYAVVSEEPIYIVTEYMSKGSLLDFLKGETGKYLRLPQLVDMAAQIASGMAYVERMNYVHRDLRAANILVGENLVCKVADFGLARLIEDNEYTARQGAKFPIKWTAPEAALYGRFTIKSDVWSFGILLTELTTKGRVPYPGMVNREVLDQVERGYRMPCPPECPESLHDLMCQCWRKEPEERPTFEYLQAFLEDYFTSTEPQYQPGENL", "test": "Inhibition of c-Src (unknown origin) at 100 nM relative to control", "how_it_was_run": "as §1"}, "[7]": {"target": "Fibroblast growth factor receptor 4 (Homo sapiens) (UniProt P22455)", "sequence (P22455 22-802 limits assumed)": "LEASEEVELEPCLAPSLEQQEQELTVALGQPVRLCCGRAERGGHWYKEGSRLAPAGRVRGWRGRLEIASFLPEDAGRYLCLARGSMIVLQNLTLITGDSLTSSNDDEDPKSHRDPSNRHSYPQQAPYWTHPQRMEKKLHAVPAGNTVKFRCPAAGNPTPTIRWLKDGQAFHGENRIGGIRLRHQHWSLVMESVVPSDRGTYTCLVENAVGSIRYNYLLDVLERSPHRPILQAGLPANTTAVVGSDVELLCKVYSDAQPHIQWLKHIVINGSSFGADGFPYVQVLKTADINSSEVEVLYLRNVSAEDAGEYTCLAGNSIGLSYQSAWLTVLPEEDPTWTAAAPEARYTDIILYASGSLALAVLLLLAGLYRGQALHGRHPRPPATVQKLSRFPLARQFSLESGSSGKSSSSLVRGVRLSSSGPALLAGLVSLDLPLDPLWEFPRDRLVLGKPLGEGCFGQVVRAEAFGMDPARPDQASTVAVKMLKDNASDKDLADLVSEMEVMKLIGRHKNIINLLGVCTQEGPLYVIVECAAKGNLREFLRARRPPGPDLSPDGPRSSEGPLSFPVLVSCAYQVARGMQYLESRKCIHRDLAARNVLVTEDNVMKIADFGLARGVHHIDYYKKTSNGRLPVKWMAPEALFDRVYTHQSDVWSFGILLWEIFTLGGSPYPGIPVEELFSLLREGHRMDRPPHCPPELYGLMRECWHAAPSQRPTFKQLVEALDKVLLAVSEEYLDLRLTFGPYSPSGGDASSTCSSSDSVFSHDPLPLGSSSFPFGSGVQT", "test": "Inhibition of FGFR4 (unknown origin) at 100 nM relative to control", "how_it_was_run": "as §2"}, "[8]": {"target": "Insulin-like growth factor 1 receptor (Homo sapiens) (UniProt P08069)", "sequence (P08069 31-736 limits assumed)": "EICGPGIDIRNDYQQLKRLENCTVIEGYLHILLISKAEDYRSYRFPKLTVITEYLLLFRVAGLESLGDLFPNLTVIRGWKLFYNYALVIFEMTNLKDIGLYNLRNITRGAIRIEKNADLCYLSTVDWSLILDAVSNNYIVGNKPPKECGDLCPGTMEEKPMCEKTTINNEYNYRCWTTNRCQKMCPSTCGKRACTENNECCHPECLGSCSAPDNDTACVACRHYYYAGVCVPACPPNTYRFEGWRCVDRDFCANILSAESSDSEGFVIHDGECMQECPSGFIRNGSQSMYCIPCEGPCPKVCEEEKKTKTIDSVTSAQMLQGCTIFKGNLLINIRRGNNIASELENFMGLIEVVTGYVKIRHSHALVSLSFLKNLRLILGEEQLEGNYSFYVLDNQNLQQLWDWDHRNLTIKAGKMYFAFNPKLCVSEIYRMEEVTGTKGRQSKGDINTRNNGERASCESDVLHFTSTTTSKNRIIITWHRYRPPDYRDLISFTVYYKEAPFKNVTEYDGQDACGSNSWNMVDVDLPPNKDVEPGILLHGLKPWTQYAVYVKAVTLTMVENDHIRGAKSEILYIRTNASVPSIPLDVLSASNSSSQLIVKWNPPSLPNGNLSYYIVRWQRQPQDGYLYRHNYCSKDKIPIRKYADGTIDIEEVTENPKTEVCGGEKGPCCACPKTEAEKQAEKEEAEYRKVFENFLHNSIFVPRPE", "sequence (P08069 741-1367 limits assumed)": "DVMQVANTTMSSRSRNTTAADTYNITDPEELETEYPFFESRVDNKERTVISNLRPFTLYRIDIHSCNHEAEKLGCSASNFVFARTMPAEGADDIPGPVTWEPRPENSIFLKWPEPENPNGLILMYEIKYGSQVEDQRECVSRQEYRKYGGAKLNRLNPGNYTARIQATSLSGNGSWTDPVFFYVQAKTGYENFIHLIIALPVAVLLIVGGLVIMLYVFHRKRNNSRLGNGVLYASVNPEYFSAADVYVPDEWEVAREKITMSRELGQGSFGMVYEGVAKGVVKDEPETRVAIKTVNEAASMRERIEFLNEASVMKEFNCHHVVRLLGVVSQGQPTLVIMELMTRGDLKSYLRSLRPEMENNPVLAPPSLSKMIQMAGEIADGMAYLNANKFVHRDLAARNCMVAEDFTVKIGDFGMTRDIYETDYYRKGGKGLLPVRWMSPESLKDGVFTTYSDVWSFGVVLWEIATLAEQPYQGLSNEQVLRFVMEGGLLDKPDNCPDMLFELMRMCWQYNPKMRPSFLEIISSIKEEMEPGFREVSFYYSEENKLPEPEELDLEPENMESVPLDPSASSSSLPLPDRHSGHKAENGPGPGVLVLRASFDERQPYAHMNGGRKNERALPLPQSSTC", "test": "Inhibition of IGF1R (unknown origin) at 100 nM relative to control", "how_it_was_run": "as §2"}, "[9]": {"target": "Platelet-derived growth factor receptor alpha (Homo sapiens) (UniProt P16234)", "test": "Inhibition of PDGFR-alpha (unknown origin) at 100 nM relative to control", "how_it_was_run": "as §2"}, "[10]": {"target": "Macrophage colony-stimulating factor 1 receptor (Homo sapiens) (UniProt P07333)", "sequence (P07333 whole entry)": "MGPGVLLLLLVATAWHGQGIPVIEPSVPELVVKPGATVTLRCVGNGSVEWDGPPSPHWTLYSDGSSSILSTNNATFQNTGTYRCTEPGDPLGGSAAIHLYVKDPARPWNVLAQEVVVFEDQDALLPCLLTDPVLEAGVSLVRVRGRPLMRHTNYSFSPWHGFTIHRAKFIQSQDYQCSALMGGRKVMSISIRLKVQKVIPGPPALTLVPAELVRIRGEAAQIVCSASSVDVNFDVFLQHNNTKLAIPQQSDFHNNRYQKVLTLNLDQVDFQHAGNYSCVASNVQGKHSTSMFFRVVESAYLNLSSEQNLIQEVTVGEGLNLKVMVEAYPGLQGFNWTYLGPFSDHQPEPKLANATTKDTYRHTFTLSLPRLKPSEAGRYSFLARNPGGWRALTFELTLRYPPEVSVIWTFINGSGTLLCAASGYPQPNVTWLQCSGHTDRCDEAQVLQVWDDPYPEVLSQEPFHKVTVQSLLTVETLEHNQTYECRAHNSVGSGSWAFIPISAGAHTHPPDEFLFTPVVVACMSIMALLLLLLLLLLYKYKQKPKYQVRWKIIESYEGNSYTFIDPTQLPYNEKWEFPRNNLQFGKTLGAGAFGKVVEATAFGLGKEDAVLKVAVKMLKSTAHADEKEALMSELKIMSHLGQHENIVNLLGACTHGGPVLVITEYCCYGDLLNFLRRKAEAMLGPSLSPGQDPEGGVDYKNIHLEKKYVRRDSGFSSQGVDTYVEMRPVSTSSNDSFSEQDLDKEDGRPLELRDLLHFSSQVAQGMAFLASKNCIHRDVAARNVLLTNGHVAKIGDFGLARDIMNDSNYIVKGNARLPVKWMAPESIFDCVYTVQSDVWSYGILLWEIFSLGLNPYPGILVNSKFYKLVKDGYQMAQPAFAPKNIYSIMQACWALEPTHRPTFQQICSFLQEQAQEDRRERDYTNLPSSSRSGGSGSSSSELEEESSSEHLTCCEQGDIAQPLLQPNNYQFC", "test": "Inhibition of CSF-1R (unknown origin) at 10 nM relative to control"}, "[11]": {"target": "T1, Ephrin type-B receptor 2 (Homo sapiens) (UniProt P29323)", "T1 sequence (whole entry)": "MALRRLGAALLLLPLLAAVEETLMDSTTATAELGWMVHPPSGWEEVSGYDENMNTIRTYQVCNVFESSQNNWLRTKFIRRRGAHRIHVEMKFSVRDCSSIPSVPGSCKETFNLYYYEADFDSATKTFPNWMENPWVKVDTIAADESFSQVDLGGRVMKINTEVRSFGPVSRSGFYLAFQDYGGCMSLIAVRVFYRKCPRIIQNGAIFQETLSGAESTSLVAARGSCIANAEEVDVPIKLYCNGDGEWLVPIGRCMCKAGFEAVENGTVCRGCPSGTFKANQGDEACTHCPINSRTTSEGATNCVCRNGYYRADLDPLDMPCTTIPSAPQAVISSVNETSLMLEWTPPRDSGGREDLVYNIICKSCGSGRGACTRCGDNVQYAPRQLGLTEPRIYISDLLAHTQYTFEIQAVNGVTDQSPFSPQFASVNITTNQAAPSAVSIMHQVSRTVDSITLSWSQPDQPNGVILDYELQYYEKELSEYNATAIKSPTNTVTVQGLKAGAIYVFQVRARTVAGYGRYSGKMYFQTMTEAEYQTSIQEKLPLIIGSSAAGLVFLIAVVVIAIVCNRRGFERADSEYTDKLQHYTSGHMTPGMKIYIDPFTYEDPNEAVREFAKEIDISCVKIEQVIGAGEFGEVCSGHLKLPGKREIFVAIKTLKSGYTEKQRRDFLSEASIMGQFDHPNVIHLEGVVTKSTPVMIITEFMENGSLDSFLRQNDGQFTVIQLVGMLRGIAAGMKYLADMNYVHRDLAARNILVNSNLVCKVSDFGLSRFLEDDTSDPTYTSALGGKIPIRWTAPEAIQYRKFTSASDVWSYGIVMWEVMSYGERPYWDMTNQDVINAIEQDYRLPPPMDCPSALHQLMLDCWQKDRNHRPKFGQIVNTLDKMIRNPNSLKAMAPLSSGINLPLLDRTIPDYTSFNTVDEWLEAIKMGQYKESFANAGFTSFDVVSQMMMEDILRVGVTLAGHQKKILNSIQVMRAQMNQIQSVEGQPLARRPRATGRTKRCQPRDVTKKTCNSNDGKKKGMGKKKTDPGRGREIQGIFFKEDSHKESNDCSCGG", "test": "Inhibition of EPH-B2 (unknown origin) at 10 nM relative to control", "how_it_was_run": "as §2"}, "[12]": {"target": "Fibroblast growth factor receptor 4 (Homo sapiens) (UniProt P22455)", "test": "Inhibition of FGFR4 (unknown origin) at 10 nM relative to control", "how_it_was_run": "as §2"}, "[13]": {"target": "Receptor-type tyrosine-protein kinase FLT3 (Homo sapiens) (UniProt P36888)", "test": "Inhibition of FLT-3 (unknown origin) at 10 nM relative to control", "how_it_was_run": "as §2"}, "[14]": {"target": "Insulin-like growth factor 1 receptor (Homo sapiens) (UniProt P08069)", "test": "Inhibition of IGF1R (unknown origin) at 10 nM relative to control", "how_it_was_run": "as §2"}, "[15]": {"target": "Platelet-derived growth factor receptor beta (Homo sapiens) (UniProt P09619)", "test": "Inhibition of PDGFR-beta (unknown origin) at 10 nM relative to control", "how_it_was_run": "as §2"}, "SNU-16": {"tested_on": "SNU-16", "test": "Antiproliferative activity against FGFR2 amplified human SNU16 cells after 72 hrs by CCK8 assay", "type": "functional, cell-based", "settings": "SNU-16, 72 h", "how_it_was_run": "(§3)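 Cells seeded at low density in growth medium and compounds added the next day. Incubated 72 h, then proliferation read by sulforhodamine B, MTT or CCK-8. IC50 obtained by four-parameter concentration-response curve fitting.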"}, "NCI-H2286": {"tested_on": "NCI-H2286", "test": "Antiproliferative activity against human NCI-H2286 cells harboring DDR2 mutation after 72 hrs by CCK8 assay", "type": "functional, cell-based", "settings": "NCI-H2286, 72 h", "how_it_was_run": "as §3"}, "[16]": {"target": "Voltage-gated inwardly rectifying potassium channel KCNH2 (Homo sapiens, UniProt Q12809)", "test": "Inhibition of human ERG by automated patch clamp electrophysiology assay", "how_it_was_run": "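Automated patch clamp electrophysiology on the hERG channel.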"}},
  "data": [
    {"smiles": "Cc1ccc(C(=O)Nc2cccc(C(F)(F)F)c2)cc1-c1ccc2c(-c3cnn(C4CC4)c3)n[nH]c2c1", "values": [
      {"measurement": "IC50", "setting": "KG-1", "result": 108, "unit": "nM"},
      {"measurement": "half-life", "setting": "[1]", "result": 3.05, "unit": "h"},
      {"measurement": "inhibition", "setting": "[2]", "result": 47.5, "unit": "%"},
      {"measurement": "inhibition", "setting": "[3]", "result": 0, "unit": "%"},
      {"measurement": "inhibition", "setting": "[4]", "result": 36.9, "unit": "%"},
      {"measurement": "inhibition", "setting": "[5]", "result": 100, "unit": "%"},
      {"measurement": "inhibition", "setting": "[6]", "result": 87.6, "unit": "%"},
      {"measurement": "inhibition", "setting": "[7]", "result": 27.2, "unit": "%"},
      {"measurement": "inhibition", "setting": "[8]", "result": 8.2, "unit": "%"},
      {"measurement": "inhibition", "setting": "[9]", "result": 75.7, "unit": "%"},
      {"measurement": "inhibition", "setting": "[10]", "result": 65.3, "unit": "%"},
      {"measurement": "inhibition", "setting": "[11]", "result": 48, "unit": "%"},
      {"measurement": "inhibition", "setting": "[12]", "result": 8.1, "unit": "%"},
      {"measurement": "inhibition", "setting": "[13]", "result": 59.3, "unit": "%"},
      {"measurement": "inhibition", "setting": "[14]", "result": 0, "unit": "%"},
      {"measurement": "inhibition", "setting": "[15]", "result": 59.5, "unit": "%"},
      {"measurement": "IC50", "setting": "SNU-16", "result": 93.4, "unit": "nM"},
      {"measurement": "IC50", "setting": "NCI-H2286", "result": 93, "unit": "nM"},
      {"measurement": "IC50", "setting": "[16]", "result": "> 40000", "unit": "nM"}
    ]}
  ]
}
